Source: ChEMBL document CHEMBL6083223, “Development of di-arylated 1,2,4-triazole-based derivatives as therapeutic agents against breast cancer: synthesis and biological evaluation” (RSC Med Chem, 2024)
pIC50: −log10 of the molar value. Values belong to the compound of their own block, whether it stands above or below them. Activity calls are given as the source filed them. The calls are words filed in the database; no cut-off is given here.

Assays:
[1] = test system: MCF7; test: Antiproliferative activity against human MCF7 cells assessed as inhibition of cell growth at 10 uM incubated for 48 hrs by MTT assay; assay type: functional
Summary of the method: (§1)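 Single-concentration screen: cells (ATCC; 37 °C, 5% CO₂) seeded at 4 × 10⁴ per well, adhered overnight, then treated 48 h at 10 μM. Medium removed, MTT (2.5 mg mL⁻¹) added for 4 h, formazan dissolved in DMSO, absorbance read at 570 nm; percent inhibition versus untreated cells.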

[2] = test system: ZR-75-1; test: Antiproliferative activity against human ZR-75-1 cells assessed as inhibition of cell growth incubated for 48 hrs by MTT assay; assay type: functional, cell-based; conditions: ZR-75-1, 48 h
[3] = test system: ZR-75-1; test: Antiproliferative activity against human ZR-75-1 cells assessed as inhibition of cell growth at 10 uM incubated for 48 hrs by MTT assay; assay type: functional; summary of the method: as §1
[4] = test system: MDA-MB-231; test: Antiproliferative activity against human MDA-MB-231 cells assessed as inhibition of cell growth at 10 uM incubated for 48 hrs by MTT assay; assay type: functional; summary of the method: as §1
[5] = test system: MCF7; test: Antiproliferative activity against human MCF7 cells assessed as inhibition of cell growth incubated for 48 hrs by MTT assay; assay type: functional, cell-based; conditions: MCF7, 48 h
Summary of the method: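 MCF-7 exposed 48 h to 0.625, 1.25, 2.5, 5, 10, 20 and 40 μM. MTT (2.5 mg mL⁻¹) added for 4 h, medium removed, formazan solubilized in DMSO, absorbance at 570 nm; percent growth inhibition calculated and IC50 derived.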

[6] = test system: MDA-MB-231; test: Antiproliferative activity against human MDA-MB-231 cells assessed as inhibition of cell growth incubated for 48 hrs by MTT assay; assay type: functional, cell-based; conditions: MDA-MB-231, 48 h
[7] = test system: ZR-75-1; test: Antiproliferative activity against human ZR-75-1 cells assessed as inhibition of cell growth at 1 uM incubated for 48 hrs by MTT assay; assay type: functional
Summary of the method: (§2)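 Positive-control reference measured alongside the single-concentration screen: cells seeded at 4 × 10⁴ per well, adhered overnight, exposed 48 h to doxorubicin at 1 μM. MTT (2.5 mg mL⁻¹) added for 4 h, formazan dissolved in DMSO, absorbance at 570 nm; percent growth inhibition relative to untreated cells.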

[8] = test system: MDA-MB-231; test: Antiproliferative activity against human MDA-MB-231 cells assessed as inhibition of cell growth at 1 uM incubated for 48 hrs by MTT assay; assay type: functional; summary of the method: as §2
[9] = test system: MCF7; test: Antiproliferative activity against human MCF7 cells assessed as inhibition of cell growth at 1 uM incubated for 48 hrs by MTT assay; assay type: functional; summary of the method: as §2
[10] = Cytotoxicity against human MCF-10A cells assessed as inhibition of cell growth incubated for 24 hrs by MTT assay; assay type: toxicity, cell-based
Summary of the method: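 Non-tumorigenic MCF-10A breast epithelial cells in 96-well plates (5% CO₂) exposed 24 h to 10, 50 and 100 μM. MTT (2.5 mg mL⁻¹) for 4 h, formazan dissolved in DMSO, absorbance at 570 nm; percent growth inhibition calculated to estimate IC50.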

[11] = test system: MCF7; test: Induction of apoptosis in human MCF7 cells assessed as increase in cleaved PARP protein expression at 5 to 20 uM incubated for 48 hrs by western blot analysis; assay type: functional, cell-based; conditions: dose 5-20 µM
Summary of the method: (§3)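 MCF-7 cells (1 × 10⁶ per 100 mm dish, RPMI 1640 with 10% FBS) treated 48 h at 5, 10, 15 and 20 μM, 37 °C. RIPA lysates, Bradford-quantified, 50 μg per lane on SDS-PAGE, PVDF transfer, 5% BSA/TBST block; probed for cleaved PARP (1:1000) and Bax (1:400), band densitometry.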

[12] = test system: MCF7; test: Induction of autophagy in human MCF7 cells assessed as increase in autophagosome production at 5 to 20 uM by acridine orange staining based fluorescence microscopic analysis; assay type: functional, cell-based; conditions: dose 5-20 µM
Summary of the method: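 MCF-7 cells treated at 5, 10 and 20 μM, then stained with 200 nM acridine orange for 10 min at 37 °C and imaged by fluorescence microscopy.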

[13] = Metabolic stability of the compound in human liver microsomes at 5 uM measured for 30 mins in absence of NADPH by substrate depletion method based LC-MS/MS analysis; assay type: ADME, Microsome; conditions: 0.5 h
Summary of the method: (§4)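 NADPH-free control incubations: microsomes (0.5 mg mL⁻¹) in 100 mM PBS pH 7.4 with 3.3 mM MgCl₂, no NADPH, 37 °C; compound 5 μM, 0–30 min. Acetonitrile quench with diazepam internal standard, LC-MS/MS; percent remaining versus 0 min, triplicate.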

[14] = test system: MCF7; test: Induction of apoptosis in human MCF7 cells assessed as disruption of mitochondrial […] membrane potential by measuring decrease in fluorescence intensity at 5 to 20 uM incubated for 30 mins by Rhodamine123 staining based fluorescence microscopic analysis; assay type: functional, cell-based; conditions: dose 5-20 µM
Summary of the method: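 MCF-7 cells treated at 5, 10 and 20 μM; rhodamine 123 (1 μg) added 30 min before the end of treatment, cells rinsed with PBS and examined under a fluorescence microscope for loss of mitochondrial fluorescence.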

[15] = test system: MCF7; test: Increase in reactive oxygen species production in human MCF7 cells treated with higher concentrations by DCFH-DA staining based fluorescence microscopic analysis; assay type: functional, cell-based
[16] = Intrinsic clearance in dog liver microsomes measured per mg protein; assay type: ADME, Canis lupus familiaris, Microsome; conditions: read-out: CLH
Summary of the method: (§5)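 Substrate depletion: microsomes (0.5 mg mL⁻¹ protein) in 100 mM PBS pH 7.4, 3.3 mM MgCl₂, 1.2 mM NADPH, preincubated 5 min at 37 °C; compound spiked at 5 μM, sampled at 0, 15 and 30 min. Quenched with cold acetonitrile containing diazepam internal standard, LC-MS/MS; triplicate. Log-linear plot of remaining substrate (0 min = 100%) gives parameters.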

[17] = Half life in human liver microsomes; assay type: ADME, Microsome; summary of the method: as §5
[18] = Half life in dog liver microsomes; assay type: ADME, Canis lupus familiaris, Microsome; summary of the method: as §5
[19] = Metabolic stability of the compound in monkey liver microsomes at 5 uM measured for 30 mins in absence of NADPH by substrate depletion method based LC-MS/MS analysis; assay type: ADME, Macaca mulatta, Microsome; conditions: rhesus monkey, 0.5 h; summary of the method: as §4
[20] = Intrinsic clearance in human liver microsomes measured per mg protein; assay type: ADME, Microsome; summary of the method: as §5
[21] = Half life in mouse liver microsomes; assay type: ADME, Microsome; summary of the method: as §5
[22] = Intrinsic clearance in rat liver microsomes measured per mg protein; assay type: ADME, Microsome; conditions: read-out: CLH; summary of the method: as §5
[23] = Half life in rat liver microsomes; assay type: ADME, Microsome; summary of the method: as §5
[24] = Metabolic stability of the compound in dog liver microsomes at 5 uM measured for 30 mins in absence of NADPH by substrate depletion method based LC-MS/MS analysis; assay type: ADME, Canis lupus familiaris, Microsome; conditions: 0.5 h; summary of the method: as §4
[25] = test system: MCF7; test: Induction of apoptosis in human MCF7 cells assessed as increase in Bax protein expression at 5 to 20 uM incubated for 48 hrs by western blot analysis; assay type: functional, cell-based; conditions: dose 5-20 µM; summary of the method: as §3
[26] = Metabolic stability of the compound in rat liver microsomes at 5 uM measured for 30 mins in absence of NADPH by substrate depletion method based LC-MS/MS analysis; assay type: ADME, Microsome; conditions: 0.5 h; summary of the method: as §4
[27] = Metabolic stability of the compound in mouse liver microsomes at 5 uM measured for 30 mins in absence of NADPH by substrate depletion method based LC-MS/MS analysis; assay type: ADME, Microsome; conditions: 0.5 h; summary of the method: as §4
[28] = Intrinsic clearance in monkey liver microsomes measured per mg protein; assay type: ADME, Macaca mulatta, Microsome; conditions: rhesus monkey; summary of the method: as §5
[29] = Intrinsic clearance in mouse liver microsomes measured per mg protein; assay type: ADME, Microsome; summary of the method: as §5
[30] = Half life in monkey liver microsomes; assay type: ADME, Macaca mulatta, Microsome; conditions: rhesus monkey; summary of the method: as §5

pIC50 [5]: 5.24
pIC50 [6]: 4.68
SMILES: COc1cc(-n2cnc(-c3cccc(N)c3)n2)cc(OC)c1OC
inhibition at 10 µM [1]: 57.6%
pIC50 [2]: 4.15
inhibition at 10 µM [3]: 12.1%
inhibition at 10 µM [4]: 22.7%

SMILES: COc1ccc(-c2ncn(-c3ccccc3)n2)cc1
inhibition at 10 µM [1]: 0.853%
inhibition at 10 µM [3]: 0%
inhibition at 10 µM [4]: 0%

SMILES: COc1cccc(-c2ncn(-c3cc(OC)c(OC)c(OC)c3)n2)c1
inhibition at 10 µM [1]: 16.4%
inhibition at 10 µM [4]: 16.4%

SMILES: COc1cc(-n2cnc(-c3cc(Cl)cc(Cl)c3)n2)cc(OC)c1OC
inhibition at 10 µM [1]: 0%
inhibition at 10 µM [4]: 17.4%

SMILES: c1ccc2c(-c3ncn(-c4ccc5c(c4)OCO5)n3)cccc2c1
inhibition at 10 µM [1]: 5.71%
inhibition at 10 µM [4]: 15.3%

pIC50 [6]: 5.77
SMILES: COc1cccc2c1C(=O)c1c(O)c3c(c(O)c1C2=O)C[C@@](O)(C(=O)CO)C[C@@H]3O[C@H]1C[C@H](N)[C@H](O)[C@H](C)O1 [DOXORUBICIN]
pIC50 [2]: 5.92
inhibition at 1 µM [7]: 45.5%
inhibition at 1 µM [8]: 37.9%
inhibition at 1 µM [9]: 45.5%

pIC50 [5]: 5.28
pIC50 [6]: 4.82
SMILES: COc1cc(-n2cnc(-c3ccc4nc[nH]c4c3)n2)cc(OC)c1OC
inhibition at 10 µM [1]: 58.5%
pIC50 [2]: 4.03
inhibition at 10 µM [3]: 21.2%
IC50 at 24 h [10]: > 100 µM
inhibition at 10 µM [4]: 31.6%

SMILES: COc1ccc(-n2cnc(-c3ccc(F)c(F)c3)n2)cc1OC
inhibition at 10 µM [1]: 16.1%
inhibition at 10 µM [4]: 7.98%

SMILES: COc1ccc(-n2cnc(-c3ccc(C(F)(F)F)cc3)n2)cc1OC
inhibition at 10 µM [1]: 21.3%
inhibition at 10 µM [4]: 15.8%

SMILES: COc1ccc(-c2ncn(-c3cc(OC)c(OC)c(OC)c3)n2)cc1OC
inhibition at 10 µM [1]: 28.9%
inhibition at 10 µM [4]: 23.5%

SMILES: COc1cc(-n2cnc(-c3cccc(C=O)c3)n2)cc(OC)c1OC
inhibition at 10 µM [1]: 13.4%
inhibition at 10 µM [4]: 22.6%

SMILES: COc1ccc(-n2cnc(-c3ccc(F)cc3)n2)cc1OC
inhibition at 10 µM [1]: 17.6%
inhibition at 10 µM [4]: 16.8%

SMILES: COc1ccc(-n2cnc(-c3cccc(C(F)(F)F)c3)n2)cc1OC
inhibition at 10 µM [1]: 18.4%
inhibition at 10 µM [4]: 12.8%

SMILES: COc1cc(-n2cnc(-c3ccc4c(c3)OCO4)n2)cc(OC)c1OC
inhibition at 10 µM [1]: 21.2%
inhibition at 10 µM [4]: 17.9%

SMILES: COc1cc(-n2cnc(-c3cccc(O)c3)n2)cc(OC)c1OC
inhibition at 10 µM [1]: 32.8%
inhibition at 10 µM [3]: 8.54%
inhibition at 10 µM [4]: 10.4%

pIC50 [5]: 4.96
pIC50 [6]: 4.03
SMILES: COc1cc(-n2cnc(-c3cccc(C(F)(F)F)c3)n2)cc(OC)c1OC
inhibition at 10 µM [1]: 48.6%
pIC50 [2]: 4.01
inhibition at 10 µM [3]: 2.39%
inhibition at 10 µM [4]: 5.77%

SMILES: COc1cc(-n2cnc(-c3ccc(F)cc3)n2)cc(OC)c1OC
inhibition at 10 µM [1]: 20.2%
inhibition at 10 µM [4]: 23.1%

SMILES: COc1cc(-n2cnc(-c3cccc4ccccc34)n2)cc(OC)c1OC
inhibition at 10 µM [1]: 13.4%
inhibition at 10 µM [4]: 22.6%

Stability [13]: Stable
microsomal CLint [16]: > 53 µL/min/mg
half-life [17]: > 60 min
half-life [18]: < 30 min
Stability [19]: Stable
microsomal CLint [20]: 13 µL/min/mg
half-life [21]: 34 min
microsomal CLint [22]: > 86.1 µL/min/mg
half-life [23]: < 30 min
Stability [24]: Stable
Stability [26]: Stable
pIC50 [5]: 5.32
Stability [27]: Stable
microsomal CLint [28]: 23 µL/min/mg
microsomal CLint [29]: 41 µL/min/mg
half-life [30]: 60 min
pIC50 [6]: 4.77
SMILES: COc1ccc(-c2ncn(-c3cc(OC)c(OC)c(OC)c3)n2)cc1F
inhibition at 10 µM [1]: 51.3%
Activity [11]: Active
Activity [12]: Active
Activity [14]: Active
pIC50 [2]: 4.47
Activity [15]: Active
inhibition at 10 µM [3]: 6.41%
IC50 at 24 h [10]: > 100 µM
inhibition at 10 µM [4]: 32.1%
Activity [25]: Active

SMILES: COc1ccc(-c2ncn(-c3cc(OC)c(OC)c(OC)c3)n2)cn1
inhibition at 10 µM [1]: 35.9%
inhibition at 10 µM [3]: 4.95%
inhibition at 10 µM [4]: 5.25%

SMILES: COc1ccc(-n2cnc(-c3ccc(Cl)cc3)n2)cc1OC
inhibition at 10 µM [1]: 9.2%
inhibition at 10 µM [3]: 0%
inhibition at 10 µM [4]: 0%

SMILES: c1cc2c(cc1-c1ncn(-c3ccc4c(c3)OCO4)n1)OCO2
inhibition at 10 µM [1]: 8.99%
inhibition at 10 µM [4]: 17.1%

SMILES: COc1cc(-n2cnc(-c3ccc(F)c(F)c3)n2)cc(OC)c1OC
inhibition at 10 µM [1]: 23.3%
inhibition at 10 µM [4]: 23.4%
